Series [1] has as its system Leishmania infantum. The experiment in a line: Leishmanicidal activity against extracellular promastigote stage of Leishmania infantum MCAN/ES/96/BCN150 assessed as reduction of parasite load after 48 hrs by resazurin dye-based fluorometric analysis. The class given is functional, organism-based. The conditions noted are these: Leishmania infantum, MCAN/ES/96/BCN150, 48 h; read-out: IC50. Put shortly:
(§1)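 Log-phase promastigotes cultured in Schneider's medium with 20% heat-inactivated FBS at 26 °C, 2.5 × 10^5 per well. DMSO-dissolved compounds added as 2-fold serial dilutions, final DMSO ≤0.2% (v/v), 48 h at 26 °C. Growth read by 2.5 mM resazurin stock, fluorescence 535/590 nm. Triplicate; IC50 by probit analysis.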
(Alamar Blue is a resazurin reagent that responds to reducing activity.)

The test system of series [2] is Leishmania amazonensis. As to the kind of experiment: Leishmanicidal activity against extracellular promastigote stage of Leishmania amazonensis MHOM/Br/79/Maria assessed as reduction of parasite load after 48 hrs by resazurin dye-based fluorometric analysis. The class given is functional, organism-based. The following applies: Leishmania amazonensis, MHOM/Br/79/Maria, 48 h; read-out: IC50. Summed up: as §1

Series [3] can be described thus: Cytotoxicity against mouse J774 cells assessed as reduction of cell viability after 24 hrs by resazurin dye-based fluorometric analysis. Summed up: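 J774 macrophages in RPMI 1640 with 10% heat-inactivated FBS, seeded at 5 × 10^4 cells/well and attached 24 h at 37 °C, 5% CO2. Medium swapped for drug dilutions for 24 h. Then 2.5 mM resazurin stock added for 3 h, fluorescence read at 535 nm excitation / 590 nm emission. Triplicate; CC50 from probit analysis.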

Series [4] can be described thus: Selectivity index, ratio of CC50 for mouse J774 cells to IC50 for extracellular promastigote stage of Leishmania braziliensis 2903. The class given is functional.
In series [5] the test system is Leishmania infantum. The experiment in a line: Leishmanicidal activity against promastigote stage of Leishmania infantum MCAN/ES/96/BCN150 infected in BALB/c mouse assessed as reduction of parasite burden in liver at 5 mg/kg, ip qd administered for 5 days measured after 7 days by limiting dilution assay relative to untreated control. The class given is functional. Summed up:
(§2)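 BALB/c mice infected intracardially under pentobarbital anaesthesia with 10^7 stationary L. infantum BCN150 promastigotes. From day 21 post-infection, dosed ip once daily for 5 days in 0.1 mL propylene glycol, with an untreated control group. Killed 7 days later; spleen and liver burdens by limiting dilution and expressed as % reduction versus controls.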

Series [6] deals with Leishmania amazonensis. The experiment in a line: Leishmanicidal activity against intracellular amastigote stage of Leishmania amazonensis MHOM/Br/79/Maria infected in mouse J774 cells assessed as reduction of parasite load after 48 hrs by resazurin dye-based fluorometric analysis. The class given is functional, organism-based. The following applies: Leishmania amazonensis, MHOM/Br/79/Maria, J774, 48 h; read-out: IC50. Put shortly: (§3)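 J774 macrophages (5 × 10^4/well) infected with stationary promastigotes at 1:10, 24 h at 33 °C then 24 h at 37 °C, 5% CO2, and washed free of promastigotes. Then 2-fold serial dilutions in triplicate for 48 h at 37 °C. Cells lysed with RPMI with 0.048% HEPES and 0.006% SDS, transformed in Schneider's 3 days at 26 °C, resazurin 3 h, fluorescence 535/590 nm.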

For series [7], the system named is Trypanosoma cruzi. The experiment in a line: Trypanocidal activity against intracellular amastigote stage of Trypanosoma cruzi CL-B5 infected in mouse NCTC-929 cells assessed as reduction of parasite load after 7 days by CPRG-based colorimetric analysis. The conditions noted are these: nctc-929.
A short description of series [8]: Selectivity index, ratio of CC50 for mouse J774 cells to IC50 for extracellular promastigote stage of Leishmania amazonensis MHOM/Br/79/Maria. The class given is functional.
The test system of series [9] is Trypanosoma cruzi. As to the kind of experiment: Trypanocidal activity against extracellular epimastigote stage of Trypanosoma cruzi CL-B5 assessed as reduction of parasite load after 72 hrs by CPRG-based colorimetric analysis.
Series [10] deals with Leishmania braziliensis. As to the kind of experiment: Leishmanicidal activity against extracellular promastigote stage of Leishmania braziliensis 2903 assessed as reduction of parasite load after 48 hrs by resazurin dye-based fluorometric analysis. The class given is functional, organism-based. The following applies: Leishmania braziliensis, 2903, 48 h; read-out: IC50. Put shortly:
as §1

For series [11], the system named is Leishmania guyanensis. The experiment in a line: Leishmanicidal activity against extracellular promastigote stage of Leishmania guyanensis 141/93 assessed as reduction of parasite load after 48 hrs by resazurin dye-based fluorometric analysis. The following applies: Leishmania guyanensis, 141/93, 48 h; read-out: IC50. The class given is functional, organism-based. Put shortly: as §1

Series [12] concerns Leishmania infantum. The experiment in a line: Leishmanicidal activity against promastigote stage of Leishmania infantum MCAN/ES/96/BCN150 infected in BALB/c mouse assessed as reduction of parasite burden in spleen at 5 mg/kg, ip qd administered for 5 days measured after 7 days by limiting dilution assay relative to untreated control. The class given is functional. Summed up:
as §2

Series [13] relates to Leishmania infantum. As to the kind of experiment: Leishmanicidal activity against intracellular amastigote stage of Leishmania infantum MCAN/ES/96/BCN150 infected in mouse J774 cells assessed as reduction of parasite load after 48 hrs by resazurin dye-based fluorometric analysis. The class given is functional, organism-based. The conditions noted are these: Leishmania infantum, MCAN/ES/96/BCN150, J774, 48 h; read-out: IC50. Put shortly:
as §3

Activity calls are given as the source filed them. The calls are words filed in the database; no cut-off is given here.

As for `Cc1cc2cc(NS(=O)(=O)c3ccccc3)ccc2[nH]1`, the IC50 was 23.4 µM in [1]; 15.4 µM in [2]; 64.1 µM in series [6]; “Not Active” in series [7]; “Not Active” in series [9]; 29 µM in series [10]. Also, the IC50 was 20.9 µM in series [11] and 47.3 µM in series [13]. The CC50 at 24 h in series [3] was no less than 300 µM. The “Ratio CC50/IC50” value in series [4] was greater than 8.8; in series [8], greater than 16.6. The result in [5] and in series [12] was inactive.

By IC50 is commonly meant the concentration that inhibits the measured activity by half. One may read the CC50 as the concentration giving 50% cytotoxicity.

These data come from ChEMBL document CHEMBL3085685, “In vitro and in vivo antileishmanial and trypanocidal studies of new N-benzene- and N-naphthalenesulfonamide derivatives” (J Med Chem, 2013).
